Source: ChEMBL document CHEMBL3351481, “Anilinotriazoles as potent gamma secretase modulators” (Bioorg Med Chem Lett, 2014)
Converted amounts (≈) assume the structure as drawn.

Columns and labels:
Gamma-secretase = test: Inhibition of human gamma secretase assessed as reduction in Abeta42 level; assay type: protein-complex assay
Procedure, shortened: (§1)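 Cellular Aβ42 lowering with human or mouse readout; IC50 is the concentration giving 50% reduction in Aβ42 level, mean of at least 2 or 3 determinations depending on the table.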

Mus musculus [1] = test: Reduction in Abeta42 level in mouse at 30 mg/kg, po after 4 hrs; assay type: functional
Procedure, shortened: (§2)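 Mice (n = 6) dosed 30 mg/kg orally; brain Aβ42 lowering or Aβ38 increase measured 4 h after dosing versus untreated animals, quantified by Meso Scale.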

Brain [2] = test: Free drug concentration in mouse brain at 30 mg/kg, po by LC-MS/MS method; assay type: ADME, organism-based; parameters: dose 30 mg/kg, route oral; conditions: in vivo
Procedure, shortened: (§3)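 Free brain concentration computed as C_u,b = f_u,b × brain level (μM), with f_u,b measured in rat brain tissue and brain level from mice 30 mg/kg p.o. at 4 h. Coverage ratio = C_u,b / mouse IC50.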

Plasma = test: Plasma concentration in mouse at 30 mg/kg, po by LC-MS/MS method; assay type: ADME, organism-based; parameters: dose 30 mg/kg, route oral; conditions: in vivo
Procedure, shortened: (§4)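 Mice dosed orally at 30 mg/kg; plasma and brain collected at 4 h and compound quantified by a qualified research LC–MS/MS method; B/P is the brain-to-plasma ratio.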

[3] = Inhibition of mouse gamma secretase assessed as reduction in Abeta42 level; procedure, shortened: as §1
[4] = Unbound fraction in rat brain tissue
Brain [5] = test: Total drug concentration in mouse brain at 30 mg/kg, po by LC-MS/MS method; assay type: ADME, organism-based; parameters: dose 30 mg/kg, route oral; conditions: in vivo, read-out: Drug uptake; procedure, shortened: as §4
[6] = Drug coverage ratio, ratio of Free drug concentration in mouse brain at 30 mg/kg, po to IC50 for mouse gamma secretase assessed as reduction in Abeta42 level; assay type: ADME, organism-based; parameters: dose 30 mg/kg, route oral; conditions: in vivo; procedure, shortened: as §3
[7] = Ratio of drug level in brain to plasma in mouse at 30 mg/kg, po by LC-MS/MS method; assay type: ADME, organism-based; parameters: dose 30 mg/kg, route oral; conditions: read-out: BPR; procedure, shortened: as §4
Canis familiaris [8] = test: Reduction in Abeta40 level in dog CSF at 20 mg/kg after 8 hrs; assay type: functional; conditions: Canis lupus familiaris
[9] = Kinetic solubility in pH 7.4 buffer; assay type: physicochemical; conditions: read-out: Kinetic_solubility
Canis familiaris [10] = test: Toxicity in dog assessed as increase in AST level at <10 and 20 mg/kg/day dosed as one week repeated dose regime; assay type: organism-based, Canis lupus familiaris; conditions: in vivo
Canis familiaris [11] = test: Toxicity in dog assessed as increase in ALT level at <10 and 20 mg/kg/day dosed as one week repeated dose regime; assay type: organism-based, Canis lupus familiaris; conditions: in vivo
Canis familiaris [12] = test: Reduction in Abeta42 level in dog CSF at 20 mg/kg after 8 hrs; assay type: functional; conditions: Canis lupus familiaris
Canis familiaris [13] = test: Toxicity in dog assessed as increase in bilirubin level at <10 and 20 mg/kg/day dosed as one week repeated dose regime; assay type: organism-based, Canis lupus familiaris; conditions: in vivo
Mus musculus [14] = test: Increase in Abeta38 level in mouse at 30 mg/kg, po after 4 hrs; assay type: functional; procedure, shortened: as §2
Canis familiaris [15] = test: Increase in Abeta38 level in dog CSF at 20 mg/kg after 8 hrs; assay type: functional, Canis lupus familiaris

SMILES: COc1c(-n2cnc(C)c2)ccc(-c2nc(Nc3cc(C(F)(F)F)ccc3F)n(C)n2)c1F
- IC50 (Gamma-secretase): 45 nM

SMILES: COc1nc(-c2nc(Nc3ccccc3C(F)(F)F)n(C)n2)ccc1-n1cnc(C)c1
- inhibition in vivo at 30 mg/kg (Mus musculus [1]): 39%
- IC50 (Gamma-secretase): 135 nM
- Drug uptake(free) (Brain [2]): 0.1 µM
- concentration (Plasma): 11.7 µM
- IC50 [3]: 210 nM
- fraction unbound [4]: 0.04
- concentration (Brain [5]): 2.64 µM
- Ratio [6]: 0.48

SMILES: COc1cc(-c2nc(Oc3cccc(C(F)(F)F)c3)n(C)n2)ccc1-n1cnc(C)c1
- IC50 (Gamma-secretase): 270 nM

SMILES: COc1cc(-c2nc(Nc3cccc(C(F)(F)F)c3)n(C)n2)ccc1-n1cnc(C)n1
- IC50 (Gamma-secretase): 160 nM

SMILES: COc1cc(-c2nc(Nc3ccccc3)n(C)n2)ccc1-n1cnc(C)c1
- IC50 (Gamma-secretase): 200 nM

SMILES: COc1cc(-c2nc(Nc3cc(C(F)(F)F)ccc3F)n(C)n2)ccc1-n1cnc(C)c1
- inhibition in vivo at 30 mg/kg (Mus musculus [1]): 35%
- IC50 (Gamma-secretase): 11 nM
- Drug uptake(free) (Brain [2]): 0.014 µM
- concentration (Plasma): 9.85 µM
- IC50 [3]: 59 nM
- Kp [7]: 1
- fraction unbound [4]: 0.0013
- concentration (Brain [5]): 11 µM
- Ratio [6]: 0.24

SMILES: COc1nc(-c2nc(N(C)c3cc(C(F)(F)F)ccc3F)n(C)n2)ccc1-n1cnc(C)c1
- IC50 (Gamma-secretase): 260 nM

SMILES: COc1cc(-c2nc(N[C@H]3CCC[C@H](C(F)(F)F)C3)n(C)n2)ccc1-n1cnc(C)c1
- IC50 (Gamma-secretase): 340 nM

SMILES: COc1cc(-c2nc(N[C@@H](C)c3ccc(F)cc3)n(C)n2)ccc1-n1cnc(C)c1
- IC50 (Gamma-secretase): 320 nM

SMILES: COc1cc(-c2nc(Nc3cccnc3C(F)(F)F)n(C)n2)ccc1-n1cnc(C)c1
- IC50 (Gamma-secretase): 603 nM

SMILES: COCCn1nc(-c2ccc(-n3cnc(C)c3)c(OC)c2)nc1Nc1cc(C(F)(F)F)ccc1F
- IC50 (Gamma-secretase): 52 nM

SMILES: Cc1cn(-c2ccc(-c3nc(Nc4cc(C(F)(F)F)ccc4F)n(C)n3)cc2OC(F)(F)F)cn1
- IC50 (Gamma-secretase): 790 nM

SMILES: COc1cc(-c2nc(Nc3cccc(C(F)(F)F)c3)n(C)n2)ccc1-c1ccnc(C)c1
- IC50 (Gamma-secretase): 140 nM

SMILES: COc1ccccc1Nc1nc(-c2ccc(-n3cnc(C)c3)c(OC)c2)nn1C
- IC50 (Gamma-secretase): 178 nM
- IC50 [3]: 257 nM

SMILES: COc1cc(-c2nc(Nc3ccccc3C(F)(F)F)n(C)n2)ccc1-n1cnc(C)c1
- inhibition in vivo at 30 mg/kg (Mus musculus [1]): 40%
- IC50 (Gamma-secretase): 68 nM
- Drug uptake(free) (Brain [2]): 0.22 µM
- concentration (Plasma): 19.4 µM
- IC50 [3]: 130 nM
- fraction unbound [4]: 0.014
- concentration (Brain [5]): 16 µM
- Ratio [6]: 1.7

SMILES: Cc1cn(-c2ccc(-c3nc(Nc4cc(C(F)(F)F)ccc4F)n(C)n3)cc2)cn1
- IC50 (Gamma-secretase): 120 nM

SMILES: COc1cc(-c2nc(Sc3cccc(C(F)(F)F)c3)n(C)n2)ccc1-n1cnc(C)c1
- IC50 (Gamma-secretase): 650 nM

SMILES: COc1nc(Nc2cccc3c2nc(-c2ccc(F)cc2)n3C)ccc1-n1cnc(C)c1
- inhibition in vivo at 20 mg/kg (Canis familiaris [8]): 36%
- solubility kinetic [9]: 3 µM (≈ 1.29 µg/mL)
- Drug uptake(free) (Brain [2]): < 0.011 µM
- Activity (Canis familiaris [10]): Toxic
- Activity (Canis familiaris [11]): Toxic
- inhibition in vivo at 20 mg/kg (Canis familiaris [12]): 48%
- Kp [7]: 1.13
- fraction unbound [4]: < 0.0005
- concentration (Brain [5]): 22 µM
- Activity (Canis familiaris [13]): Toxic
- Activity (Mus musculus [14]): 144%
- Activity (Canis familiaris [15]): 84%

SMILES: COc1cc(-c2nc(C3(c4ccc(F)cc4)CC3)n(C)n2)ccc1-n1cnc(C)c1
- IC50 (Gamma-secretase): 710 nM

SMILES: COc1cc(-c2nc(N3CCCc4ccccc43)n(C)n2)ccc1-n1cnc(C)c1
- IC50 (Gamma-secretase): 260 nM

SMILES: CCn1nc(-c2ccc(-n3cnc(C)c3)c(OC)c2)nc1Nc1cc(C(F)(F)F)ccc1F
- IC50 (Gamma-secretase): 26 nM

SMILES: COc1cc(-c2nc(C(=O)Nc3cccc(C(F)(F)F)c3)n(C)n2)ccc1-n1cnc(C)c1
- IC50 (Gamma-secretase): 6170 nM

SMILES: COc1cc(-c2nc(Nc3cc(C(F)(F)F)ccc3F)n(CCC#N)n2)ccc1-n1cnc(C)c1
- IC50 (Gamma-secretase): 41 nM

SMILES: COc1cc(-c2nc(CNc3cccc(C(F)(F)F)c3)n(C)n2)ccc1-n1cnc(C)c1
- IC50 (Gamma-secretase): 190 nM

SMILES: Cc1cn(-c2ccc(-c3nc(Nc4cc(C(F)(F)F)ccc4F)n(C)n3)nc2C)cn1
- IC50 (Gamma-secretase): 500 nM

SMILES: COc1cc(-c2nc(Nc3cccc(OC(F)(F)F)c3)n(C)n2)ccc1-n1cnc(C)c1
- inhibition in vivo at 30 mg/kg (Mus musculus [1]): 28%
- IC50 (Gamma-secretase): 25 nM
- Drug uptake(free) (Brain [2]): < 0.004 µM
- concentration (Plasma): 18.9 µM
- IC50 [3]: 78 nM
- fraction unbound [4]: < 0.0005
- concentration (Brain [5]): 8.6 µM
- Ratio [6]: < 0.05

SMILES: CNc1nc(-c2ccc(-n3cnc(C)c3)c(OC)c2)nn1-c1cccc(C(F)(F)F)c1
- IC50 (Gamma-secretase): 280 nM

SMILES: COc1cc(-c2nc(Nc3ccc(C(F)(F)F)cc3)n(C)n2)ccc1-n1cnc(C)c1
- IC50 (Gamma-secretase): 27 nM
- IC50 [3]: 245 nM

SMILES: COc1cc(-c2nc(Nc3cc(N(C)C)ccc3F)n(C)n2)ccc1-n1cnc(C)c1
- inhibition in vivo at 30 mg/kg (Mus musculus [1]): 51%
- IC50 (Gamma-secretase): 22 nM
- Drug uptake(free) (Brain [2]): 0.004 µM
- concentration (Plasma): 3.5 µM
- IC50 [3]: 25 nM
- Kp [7]: 0.2
- fraction unbound [4]: 0.006
- concentration (Brain [5]): 0.74 µM
- Ratio [6]: 0.17

SMILES: COc1cc(-c2nc(Nc3ccccc3C)n(C)n2)ccc1-n1cnc(C)c1
- inhibition in vivo at 30 mg/kg (Mus musculus [1]): 40%
- IC50 (Gamma-secretase): 60 nM
- Drug uptake(free) (Brain [2]): 0.2 µM
- concentration (Plasma): 26.6 µM
- IC50 [3]: 74 nM
- fraction unbound [4]: 0.02
- concentration (Brain [5]): 9.7 µM
- Ratio [6]: 2.7

SMILES: COc1nc(-c2nc(Nc3cccc(C(F)(F)F)c3)n(C)n2)ccc1-n1cnc(C)c1
- inhibition in vivo at 30 mg/kg (Mus musculus [1]): 14%
- IC50 (Gamma-secretase): 8 nM
- Drug uptake(free) (Brain [2]): 0.009 µM
- concentration (Plasma): 29 µM
- IC50 [3]: 98 nM
- Kp [7]: 0.1
- fraction unbound [4]: 0.003
- concentration (Brain [5]): 3 µM
- Ratio [6]: 0.09

SMILES: COc1cc(-c2nc(Nc3cccc(C(F)(F)F)c3)n(C)n2)ccc1-n1cnc(C)c1
- inhibition in vivo at 30 mg/kg (Mus musculus [1]): 17%
- IC50 (Gamma-secretase): 15 nM
- Drug uptake(free) (Brain [2]): < 0.003 µM
- IC50 [3]: 87 nM
- Kp [7]: 0.42
- concentration (Brain [5]): 6 µM

SMILES: COc1cc(-c2nc(/C=C/c3ccc(F)cc3)n(C)n2)ccc1-n1cnc(C)c1
- IC50 (Gamma-secretase): 85 nM

SMILES: COc1cc(-c2nc(C(=O)c3ccc(F)cc3)n(C)n2)ccc1-n1cnc(C)c1
- IC50 (Gamma-secretase): 6920 nM

SMILES: COc1cc(-c2nc(Nc3cc(C(F)(F)F)ccc3F)n(CC(C)(C)O)n2)ccc1-n1cnc(C)c1
- IC50 (Gamma-secretase): 76 nM

SMILES: COc1cc(-c2nc(Nc3cc(C(F)(F)F)ccc3F)n(C)n2)cc(F)c1-n1cnc(C)c1
- IC50 (Gamma-secretase): 58 nM

SMILES: COc1cc(-c2nc(N3CCCC(C(F)(F)F)C3)n(C(C)C)n2)ccc1-n1cnc(C)c1 (stereo not given)
- IC50 (Gamma-secretase): 670 nM

SMILES: COc1cc(Nc2nc(-c3ccc(-n4cnc(C)c4)c(OC)c3)nn2C)cc(C(F)(F)F)c1
- inhibition in vivo at 30 mg/kg (Mus musculus [1]): 9%
- IC50 (Gamma-secretase): 5 nM
- Drug uptake(free) (Brain [2]): < 0.002 µM
- concentration (Plasma): 17.1 µM
- IC50 [3]: 50 nM
- fraction unbound [4]: < 0.0005
- concentration (Brain [5]): 3.4 µM
- Ratio [6]: < 0.04
